Experimental data: ChEMBL document CHEMBL2311527, “Synthesis of cembranoid analogues and evaluation of their potential as quorum sensing inhibitors” (Bioorg Med Chem, 2013)
Activity calls are given as the source filed them. The calls are words filed in the database; no cut-off is given here.

What was measured:
[1] = tested on: Chromobacterium violaceum; assay: Inhibition of quorum sensing system in Chromobacterium violaceum ATCC 31532 assessed as inhibition of violacein pigment production at 30 ug/disk after 48 hrs by NCCLS disk diffusion method
Method in brief: (§1)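 Sterile 5.2 mm filter-paper disks were loaded with 30.0, 15.0, 7.5, 5.0 and 2.5 per disk from MeOH solutions and air-dried for 1 h. They were placed on trypticase soy agar spread with C. violaceum broth culture (10^6 cfu/mL, 0.5 McFarland) and incubated 48 h at 26 °C. The endpoint was the minimum amount per disk giving a colourless, opaque but viable halo, meaning violacein loss without growth inhibition. Kojic acid and Cu2O served as positive controls.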

[2] = tested on: Chromobacterium violaceum; assay: Inhibition of quorum sensing system in Chromobacterium violaceum ATCC 31532 assessed as inhibition of violacein pigment production measured per disk after 48 hrs by NCCLS disk diffusion method; method in brief: as §1
[3] = tested on: Chromobacterium violaceum; assay: Antibacterial activity against Chromobacterium violaceum ATCC 31532 assessed as growth inhibition at 2.5 to 30 ug/disk after 48 hrs by NCCLS disk diffusion method; format: functional, organism-based

SMILES | inhibition [1] | INH [2] | growth inhibition (GI) [3]
C=C(C)[C@H]1CC/C(C)=C/CC[C@@](C)(O)[C@@H]2CC/C(=C/[C@@H]1O)CO2 | inactive | – | –
C=C(C)[C@H]1CC/C(C)=C/CC[C@@](C)(Cl)[C@H](O)CC/C(COC(C)=O)=C/[C@@H]1O | – | 7.5 µg | –
C=C1CC/C=C(\C)CC[C@H](C(=C)C)[C@@H](O)/C=C(\COC(C)=O)CC[C@H]1O | – | 7.5 µg | –
C=C1CC/C=C(\C)CC[C@H](C(=C)C)[C@@H](OC(C)=O)/C=C(/COC(C)=O)CC[C@H]1O | – | 7.5 µg | –
O=c1cc(CO)occ1O | – | 90 µg | –
C=C(C)[C@@H]1CC[C@@H](C)C(=O)CC[C@H](C)CC2(O)C[C@@H](C)[C@@H](C1)O2 | inactive | – | –
C=C(C)[C@H]1C[C@H](O)/C(C)=C/CC[C@@]2(C)O[C@@H]2CC/C(COC(C)=O)=C/[C@@H]1O | – | 30 µg | –
C=C(C)[C@H]1CC/C(C)=C/CCC(C)C(=O)CC/C(COC)=C/[C@@H]1O (stereo not given in full) | inactive | – | –
C=C(C)[C@@H]1CC[C@@H](C)[C@H](O)CC[C@@H](C)CC2(O)C[C@@H](C)[C@@H](C1)O2 | inactive | – | –
C=C(C)[C@H]1CC/C(C)=C/C/C=C(\C)[C@H](O)CC/C(COC(C)=O)=C\[C@@H]1OC(C)=O | – | 2.5 µg | –
C=C(C)[C@H]1CC/C(C)=C/CC[C@@](C)(Cl)[C@H](O)CC/C(COC(C)=O)=C\[C@@H]1OC(C)=O | inactive | – | –
C=C(C)[C@H]1CC/C(C)=C/CC[C@@]2(C)O[C@@H]2CC/C(COC(C)=O)=C\[C@@H]1O | inactive | – | –
C=C(C)[C@H]1CC/C(C)=C/CC[C@@]2(C)O[C@@H]2CC/C(C=O)=C/[C@@H]1O | inactive | – | –
C=C(C)[C@H]1CC/C(C)=C/CC[C@]2(C)O[C@H]1/C=C(\COC(C)=O)CC[C@H]2O | inactive | – | –
C=C(C)[C@@H]1C/C=C(/COC(C)=O)CC[C@H]2O[C@]2(C)CC/C=C(\C)CC1 | inactive | – | –
C=C(C)[C@@H]1CC[C@@H](C)[C@H](O)CC[C@H](C)CC2(O)C[C@@H](C)[C@@H](C1)O2 | – | 7.5 µg | inactive
C=C(C)[C@@H]1C/C=C(\COC(C)=O)CC[C@@H](O)C(=C)CC/C=C(\C)CC1 | inactive | – | –
C=C(C)[C@@H]1C/C=C(\COC(C)=O)CC[C@@H](O)/C(C)=C\C/C=C(\C)CC1 | inactive | – | –
C=C(C)[C@H]1CC/C(C)=C/CC[C@@]2(C)O[C@@H]2CC/C(COC(C)=O)=C\[C@@H]1OC(C)=O | inactive | – | –

SMILES | inhibition [1] | INH [2] | growth inhibition (GI) [3]
C=C(C)[C@H]1CC/C(C)=C/CC[C@@](C)(Cl)[C@H](O)CC/C(CO)=C/[C@@H]1O | – | 30 µg | –
C=C(C)[C@@H]1CC[C@@H](C)C(=O)CC[C@H](C)CC(=O)C[C@@H](C)[C@H](O)C1 | inactive | – | –
C=C(C)[C@@H]1CC[C@@H](C)[C@H](O)CC[C@@H](C)CC(=O)C[C@@H](C)[C@H](O)C1 | inactive | – | –
C=C(C)[C@H]1CC/C(C)=C/CC[C@@](C)(O)[C@H](O)CC/C(CO)=C/[C@@H]1O | inactive | – | –
C=C(C)[C@H]1CC/C(C)=C/CC[C@@]2(C)O[C@@H]2CCC(C=O)=CC1=O | inactive | – | –
C=C(C)[C@H]1CC/C(C)=C/C/C=C(/C)[C@@H](O)CC/C(COC(C)=O)=C\[C@@H]1OC(C)=O | – | 7.5 µg | –
C=C(C)[C@H]1CC[C@@](C)(O)[C@H]2CCC(=C)[C@@H](CC/C(CO)=C/[C@@H]1O)O2 | inactive | – | –
C=C(C)[C@@H]1CC[C@@H](C)[C@H](OC(C)=O)CC[C@@H](C)CC(=O)C[C@@H](C)[C@H](OC(C)=O)C1 | – | 15 µg | –
C=C(C)[C@@H]1CC[C@@H](C)C(=O)CC[C@H](C)CC(=O)C[C@@H](C)[C@H](OC(C)=O)C1 | – | 7.5 µg | –
CC(=O)OCC12CC[C@H]3O[C@]3(C)CCC3OC3(C)CC[C@H]([C@]3(C)CO3)[C@@H](O)C1O2 (stereo not given in full) | inactive | – | –
C=C(C)[C@@H]1CC[C@@H](C)[C@H](OC(C)=O)CC[C@H](C)CC(=O)C[C@@H](C)[C@H](OC(C)=O)C1 | – | 30 µg | inactive
C=C(C)[C@H]1CC/C(C)=C/CC[C@@]2(C)O[C@H]1/C=C(\CO)CC[C@H]2O | – | 30 µg | –
C=C(C)[C@H]1CC/C(C)=C/CC[C@](C)(O)[C@H](O)CC/C(COC(C)=O)=C/[C@@H]1O | – | 7.5 µg | –
C=C(C)[C@@H]1C/C=C(\COC(C)=O)CC[C@@H](O)[C@](C)(Cl)CC/C=C(\C)CC1 | inactive | – | –
C=C(C)[C@@H]1CC[C@@H](C)[C@H](O)CC[C@H](C)CC(=O)C[C@@H](C)[C@H](O)C1 | – | 7.5 µg | –
C=C(C)[C@H]1CC/C(C)=C/C/C=C(/C)[C@H](O)CC/C(COC(C)=O)=C/[C@@H]1O | inactive | – | –
C=C(C)[C@H]1CC[C@@](C)(I)[C@H]2CC[C@@](C)(O2)[C@@H](I)CC/C(COC(C)=O)=C/[C@@H]1O | inactive | – | –
C=C(C)[C@H]1CC/C(C)=C/CCC(C)(C=O)CC/C(COC(C)=O)=C/[C@@H]1O (stereo not given in full) | – | 7.5 µg | –
C=C(C)[C@H]1CC/C(C)=C/CC[C@@]2(C)O[C@@H]2CC/C(CO)=C\[C@@H]1O | inactive | – | –
